Source: PubChem BioAssay AID561 (The Scripps Research Institute Molecular Screening Center, 2006)
Hit rate of the full screen: of about 65,000 compounds, about 280 (0.43%) were called active.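 The calls were made as follows: active = inhibition above the mean of all tested compounds plus 3 SD (cut at about 52% in these data); inactive = the rest.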 This excerpt belongs to a sample that is enriched for actives.

The compounds below were run against Nuclear receptor ROR-alpha (Homo sapiens) (UniProt P35398) (assay: suppression of basal RORA-driven reporter transcription – cell-based, luminescence, primary screen (AID 561)). Conditions: CHO-K1 Gal4-RORA LBD luciferase reporter, at 10 µM, hits give high values.
Sequence of Nuclear receptor ROR-alpha (Homo sapiens) (P35398 whole entry, looked up, the tested form may be a part): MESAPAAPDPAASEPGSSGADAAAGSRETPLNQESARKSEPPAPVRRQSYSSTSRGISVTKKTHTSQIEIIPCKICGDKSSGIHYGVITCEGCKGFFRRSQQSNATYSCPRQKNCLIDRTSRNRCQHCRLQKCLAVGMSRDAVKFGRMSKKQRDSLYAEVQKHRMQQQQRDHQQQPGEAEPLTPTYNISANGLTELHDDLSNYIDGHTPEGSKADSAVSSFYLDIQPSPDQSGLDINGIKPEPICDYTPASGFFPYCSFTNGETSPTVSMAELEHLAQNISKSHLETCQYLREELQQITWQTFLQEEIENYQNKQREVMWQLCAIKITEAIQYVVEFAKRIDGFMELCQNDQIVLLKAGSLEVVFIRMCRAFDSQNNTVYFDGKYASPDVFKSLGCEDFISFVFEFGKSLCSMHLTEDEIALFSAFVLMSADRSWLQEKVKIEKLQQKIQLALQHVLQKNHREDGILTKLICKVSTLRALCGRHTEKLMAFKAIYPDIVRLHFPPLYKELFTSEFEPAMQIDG
Outline: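 test system = CHO-K1 Gal4-RORA LBD luciferase reporter cells | dosing = 10 µM single point | times = 20 h compound treatment, 37 °C | signal = luciferase luminescence | read-out = % inhibition of basal luciferase versus +RORA/-RORA DMSO controls | benchmarks = mock-transfected cells as 100%, +RORA DMSO cells as 0% | replicates = tested once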

inhibition, active:
Cc1ccc(F)cc1NC(=O)Cc1nn(C)c(=O)c2ccccc12 53.5%
C=CCOc1nc2c(c(=O)n(C)c(=O)n2C)n1Cc1ccc(Cl)cc1Cl 63.5%
Cc1oc2nc(SCC(=O)NCc3cccnc3)nc(N)c2c1C 72.8%
O=C(OC1CCOC1=O)c1ccc(-c2nc3ccccc3s2)s1 (centres undefined) 60.6%
COc1ccccc1-n1nnnc1S(=O)(=O)Cc1ccc(Cl)cc1 54.4%
Cn1c(-c2ccco2)nc2cc3ccccc3cc21 68.8%
CC[C@H]1CN2CCc3cc(OC)c(OC)cc3[C@@H]2C[C@@H]1C[C@H]1NCCc2cc(OC)c(OC)cc21 95.3%
Fc1ccc2[nH]c3c(N4CCSCC4)ncnc3c2c1 80.8%
c1coc(CNc2ncnc3ccccc23)c1 66.3%
CCCOC(=O)c1[nH]c2c(c1C)C(=O)CC(c1cc(OC)c(OC)c(OC)c1)C2 (centres undefined) 61.1%
Fc1ccc2[nH]c3c(N4CCN(Cc5ccc6c(c5)OCO6)CC4)ncnc3c2c1 86.3%
CCOC(=O)N1CCN(C(=O)C2CCN(c3ncnc4c3sc3cccc(F)c34)CC2)CC1 75.2%

inhibition, inactive:
CC(=O)c1ccc(NC(=O)N[C@@H](Cc2ccccc2)C(=O)O)cc1 16.7%
O=C(Cc1ccccc1)n1nc(-c2ccccc2)nc1NCc1ccco1 -8%
CCCc1[nH]nc2c1C(c1ccc(OC)c(Cn3nc(C)c(Br)c3C)c1)C(C#N)=C(N)O2 (centres undefined) 27.5%
O=C(CC1NCCNC1=O)Nc1ccc(Oc2ccccc2)cc1 (centres undefined) -7.9%
Cn1c(=NC(=O)c2ccco2)sc2cccc(F)c21 -61.5%
CC(C)n1c(SCC(=O)Nc2ccccc2N2CCCCC2)nc2c1c(=O)n(C)c(=O)n2C 18.7%
CC1CN(C(=O)CN2C(=O)NC(C)(c3ccccc3)C2=O)CC(C)O1 (centres undefined) 11.6%
COc1ccccc1CNC(=O)C1CCN(c2nc3ccccc3o2)CC1 14%
CCOC(=O)C1=C(CC)Nc2ccccc2N=C1NC(=O)c1cccc(S(=O)(=O)N2CCCC2)c1 -0.9%
COCn1c(COc2ccccc2)nc2ccccc21 -53.4%
CCOC(=O)CSc1nncc2ccc(OC)c(OC)c12 21%
O=C(CN1C(=O)c2ccccc2S1(=O)=O)N1CCc2ccccc21 37.4%
CCNS(=O)(=O)c1ccc(NC(=O)Nc2cccc(OC)c2)cc1 10%
O=C1c2ccccc2C(=O)N1c1ccccc1S(=O)C(F)(F)F (centres undefined) -6.1%
CCCN(CCC)CCNC(=O)c1cc2c(C)nc3ccccc3c2o1 -1.5%
O=C(CCSc1ccccc1)NCCSc1ccccn1 -13.3%
COc1ccc(OCc2cccc(C(=O)N3CCCC3)c2)cc1 -8.9%
Oc1ccc(Cl)cc1/C=N/c1nc2ccccc2[nH]1 -51.7%
Cc1noc(C)c1S(=O)(=O)Nc1ccc(C(=O)O)cc1 -7.4%
Cc1cc(Cl)c(S(=O)(=O)Nc2ccc3c(c2)OCCO3)cc1OCC(N)=O 22.5%
COC(=O)c1ccc(C2NC(=O)NC(C)=C2C(=O)N(C)C)cc1 (centres undefined) 29.5%
COc1ccccc1CNC(=O)CCCNS(=O)(=O)c1cccc2nsnc12 12.8%
CSc1ccc(NC(=O)N2CC(C)OC(C)C2)cc1 (centres undefined) 9.2%
COC(=O)Cc1cc(=O)n(-c2nc3ccccc3s2)[nH]1 10.2%
COc1cccc(N2CCN(C(=O)C3CCCN(S(=O)(=O)c4cnc[nH]4)C3)CC2)c1 (centres undefined) 4.9%
CC(C)Cc1cc(C(=O)NCCc2ccccc2)no1 -23.2%
Cc1cc(C(=O)OCC(=O)NCc2ccco2)c(C)n1-c1ccccc1 -61.4%
COC(=O)CCSc1nccn1Cc1ccccc1 7.6%
CCOc1ccc(Nc2oc(Cc3ccccc3)nc2C#N)cc1 -25.7%
O=C(CCC(=O)c1cccs1)NCc1ccccc1 2.2%
CCSc1nc(C)nc2c1oc1ccccc12 -1%
Cc1ccc(CCNC(=O)C2CCN(S(=O)(=O)N3CCCC3)CC2)cc1 2.2%
COC(=O)C(C)C1Sc2ccccc2NC1=O (centres undefined) 13.2%
CCOC(=O)Cc1c(C)nc2c(C#N)c(C)nn2c1C -2.8%
CC(C)(C)NC(=O)Cn1nnc(-c2ccccc2Cl)n1 -65.9%
O=C(C1CCN(c2nnc(-n3cccc3)s2)CC1)N1CCc2ccccc2C1 8.1%
c1ccc(-n2ncc3c2ncn2c(CSc4nc5ccccc5s4)nnc32)cc1 25%
COC(=O)Nc1ncc(CN2C(=O)c3ccccc3C2=O)s1 19.5%
COc1ccc(-n2c(SC)nc(O)cc2=O)cc1 8.5%
Cc1ccc2nc(NC(=O)C3CCN(S(=O)(=O)c4ccc5c(c4)oc(=O)n5C)CC3)sc2c1 -2.8%
Cc1cccc(NC(=O)CSc2nc3c(c(=O)[nH]2)CCC3)c1C 0.6%
CNC(=O)CN1C(=O)c2ccccc2S1(=O)=O -15%
COc1cc(C2C(C(=O)Nc3ccccc3OC)=C(C)Nc3ncnn32)ccc1O (centres undefined) -9.5%
Cc1ccnc(N2CCCC(C(=O)Nc3cc(F)ccc3C)C2)n1 (centres undefined) 5.7%
CS(=O)(=O)c1ccc2nc(NC(=O)C3C4C=CC(C4)C3C(=O)O)sc2c1 (centres undefined) 0.6%
CCC(=O)Oc1cccc(C(=O)Nc2ccc(-c3nnc(-c4ccco4)o3)cc2)c1 -112%
Cn1c(=O)c2c(nc(N3CCCCCC3)n2CC(O)COc2ccc(Cl)cc2)n(C)c1=O (centres undefined) -1%
CCC(=O)NC(=Nc1nc2ccccc2s1)NC(=O)CC -48.7%
c1ccc(Nc2nc(-c3ccncc3)cs2)nc1 -50.9%
COc1ccc(Nc2oc(-c3ccccc3Cl)nc2C#N)cc1 -98.6%
COc1ccc(CN(C(=O)c2cccs2)c2nccs2)cc1OC -6.9%
O=C(Nc1ccon1)c1cccc(Cl)c1 2.2%
Cc1ccc(-n2ncc3c2ncn2nc(-c4ccco4)nc32)c(C)c1 -10.8%
Cn1c(SCc2c(F)cccc2Cl)nnc1-c1cnccn1 -62.8%
CN(c1ccccc1)c1ccc(/C=c2\s/c(=C(/C#N)C(=O)C(C)(C)C)n(Cc3ccco3)c2=O)cc1 11.3%
CC(C)CCNc1nc(N2CCCC2)c2c(c1C#N)CCN(C)C2 -5.2%
CN1CCCC(OC(=O)COc2ccc(Br)cc2)C1 (centres undefined) -27%
c1ccc2c(c1)OCC(CNc1ncnc3nc[nH]c13)O2 (centres undefined) -20.2%
CC1CCCN(Cc2nc3c(c(=O)n(C)c(=O)n3C)n2CC(=O)c2ccccc2)C1 (centres undefined) -31.2%
O=C(NC1=NCCS1)c1ccc(Cl)s1 -80.1%
O=C(Nc1cccnc1)c1noc2c1CCCCC2 19.3%
CSc1cccc(NC(=O)C2CCCN2S(=O)(=O)c2ccc3c(c2)CCC(=O)N3)c1 (centres undefined) -14%
CCCN(c1ccc(C(C)C)cc1)S(=O)(=O)c1c(C)[nH]c(=O)[nH]c1=O -10.6%
C=C(C)CSc1nc(N)c2c3c(sc2n1)CCC3 -56.2%
CCN(CC)S(=O)(=O)c1cc(C(=O)Nc2ccccn2)ccc1C -59.6%
O=C(O)CCC(=O)NCc1ccc2[nH]c3c(c2c1)CCCC3 11.8%
COCCCNC(=O)Cn1cc(C(=O)C2CC2)c2ccccc21 -7.6%
COc1ccc(NC(=O)c2cccc(NC(=O)c3ccco3)c2)c(OC)c1 -19%
O=C(Nc1cccc(Cl)c1)OCc1ccccn1 -69.9%
O=c1oc2cc(O)ccc2cc1-c1ccc(F)cc1 -61.8%
O=C(CC1OC(=O)c2ccccc21)NC1CCCCC1 (centres undefined) 7.6%
CCCCOc1ccc(-c2ncc(C(=O)OCC)c(N)n2)cc1 -59.3%
CN(c1ccc(C(=O)NCCC2=CCCCC2)cc1)S(C)(=O)=O -63%
O=C(Nc1ccc(Cl)cn1)c1cnn2cccnc12 -62%
O=C(NCc1ccccc1)C1C(=O)N(Cc2ccccc2)C(=O)C1C1(O)CCCC1 (centres undefined) 13%
COc1cc(-n2c(C)nc3cc(C(=O)NCc4ccco4)ccc32)cc(OC)c1OC -5.4%
CC1CN(c2cc(=O)n(-c3cccc(Br)c3)c(=O)[nH]2)CC(C)O1 (centres undefined) 29.5%
COc1ccc(-n2ncc3c(N4CCc5ccccc54)ncnc32)cc1 -50.3%
CN(C)/C=C/c1c(C#N)c(=O)ncn1Cc1ccccc1 15.5%
CCOc1ccccc1N(CC(=O)NC1CCCCC1)C(=O)CCCC(=O)Nc1ccccn1 -9%
CC1(C)NC(=O)N(CCOc2cccc(Oc3ccccc3)c2)C1=O -0.4%
O=C(O)CC(c1ccccc1)n1cnnn1 (centres undefined) 15.8%
CCCCc1nc2ccccc2c(NC(=O)CN2CCN(C)CC2)c1CCC -1.9%
Cn1c(SCC(=O)Nc2cccc(O)c2)nnc1-c1ccc(S(=O)(=O)N2CCOCC2)cc1 -31.5%
Cc1noc(C)c1COC(=O)Cn1c(C)nc2ccccc21 -0.6%
CC(=O)c1cnc(Nc2nc(C)c3cc(C)ccc3n2)nc1C 26.5%
Nc1ccc(-c2nnc(-c3ccc(-c4ccccc4)cc3)o2)cc1 -60.7%
